Values after ≈ are worked out from the molar mass of the structure shown.
Experiments:
Type in all cases: functional
Escherichia coli = assay: Minimum inhibition concentration in vitro determined against Escherichia coli juhl; details: Escherichia coli; read-out: MIC
Procedure, shortened: (§1)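 Agar dilution on brain-heart infusion (BHI) agar with twofold dilutions from a 2000 µg/mL stock, giving final test concentrations of 200-0.005 µg/mL. Organisms were grown overnight in BHI broth at 36 °C, and about 10⁴ organisms were inoculated per plate. Plates were incubated 18 h at 36 °C. MIC was the lowest concentration with no visible growth.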

Klebsiella aerogenes = assay: Minimum inhibition concentration in vitro determined against Enterobacteri aerogenes ATCC 13048; procedure, shortened: as §1
Klebsiella pneumoniae = assay: Minimum inhibition concentration in vitro determined against Klebsiella pneumoniae 8045; procedure, shortened: as §1
Pseudomonas aeruginosa [1] = assay: Minimum inhibition concentration in vitro determined against Pseudomona aeruginosa 5007; procedure, shortened: as §1
Pseudomonas aeruginosa [2] = assay: Minimum inhibition concentration in vitro determined against Pseudomona aeruginosa K799/WT; procedure, shortened: as §1
[3] = tested on: Staphylococcus epidermidis; assay: Minimum inhibition concentration in vitro determined against Staphylococcus epidermidis 3519; procedure, shortened: as §1
Staphylococcus aureus [4] = assay: Minimum inhibition concentration in vitro determined against Staphylococcus aureus ATCC 6538P; procedure, shortened: as §1
Streptococcus pyogenes = assay: Minimum inhibition concentration in vitro determined against Streptococcus pyogenes 930; procedure, shortened: as §1
Staphylococcus aureus [5] = assay: Minimum inhibition concentration in vitro determined against Staphylococcus aureus CMX 686B; procedure, shortened: as §1
Enterococcus faecium = assay: Minimum inhibition concentration in vitro determined against Streptococcus faecium ATCC 8043; procedure, shortened: as §1
Acinetobacter = assay: Minimum inhibition concentration in vitro determined against Acinetobacter sp CMX669; procedure, shortened: as §1

Structure (SMILES) | MIC (Escherichia coli) | MIC (Klebsiella aerogenes) | MIC (Klebsiella pneumoniae) | MIC (Pseudomonas aeruginosa [1]) | MIC (Pseudomonas aeruginosa [2]) | MIC [3] | MIC (Staphylococcus aureus [4]) | MIC (Streptococcus pyogenes) | MIC (Staphylococcus aureus [5]) | MIC (Enterococcus faecium) | MIC (Acinetobacter)
CN1CCN(c2cc3c(cc2F)c(=O)c(C(=O)O)cn3-c2ccc(F)cc2F)CC1 | 0.2 µg/mL (≈ 0.479 µM) | 0.39 µg/mL (≈ 0.934 µM) | 0.1 µg/mL (≈ 0.24 µM) | 1.56 µg/mL (≈ 3.74 µM) | 1.56 µg/mL (≈ 3.74 µM) | 0.39 µg/mL (≈ 0.934 µM) | 0.1 µg/mL (≈ 0.24 µM) | 0.78 µg/mL (≈ 1.87 µM) | 0.1 µg/mL (≈ 0.24 µM) | 0.78 µg/mL (≈ 1.87 µM) | 0.1 µg/mL (≈ 0.24 µM)
CN1CCN(c2cc3c(cc2F)c(=O)c(C(=O)O)cn3-c2ccc(Br)cc2)CC1 | 6.2 µg/mL (≈ 13.5 µM) | 12.5 µg/mL (≈ 27.2 µM) | 3.1 µg/mL (≈ 6.73 µM) | 50 µg/mL (≈ 109 µM) | 25 µg/mL (≈ 54.3 µM) | 3.1 µg/mL (≈ 6.73 µM) | 3.1 µg/mL (≈ 6.73 µM) | 50 µg/mL (≈ 109 µM) | 3.1 µg/mL (≈ 6.73 µM) | 100 µg/mL (≈ 217 µM) | 12.5 µg/mL (≈ 27.2 µM)
Cc1ccc(-n2cc(C(=O)O)c(=O)c3cc(F)c(N4CCN(C)CC4)cc32)cc1 | 1.56 µg/mL (≈ 3.95 µM) | 3.1 µg/mL (≈ 7.84 µM) | 0.78 µg/mL (≈ 1.97 µM) | 12.5 µg/mL (≈ 31.6 µM) | 12.5 µg/mL (≈ 31.6 µM) | 3.1 µg/mL (≈ 7.84 µM) | 1.56 µg/mL (≈ 3.95 µM) | 12.5 µg/mL (≈ 31.6 µM) | 1.56 µg/mL (≈ 3.95 µM) | 50 µg/mL (≈ 126 µM) | 1.56 µg/mL (≈ 3.95 µM)
CN1CCN(c2cc3c(cc2F)c(=O)c(C(=O)O)cn3-c2ccccc2)CC1 | 0.78 µg/mL (≈ 2.05 µM) | 1.56 µg/mL (≈ 4.09 µM) | 0.2 µg/mL (≈ 0.524 µM) | 6.2 µg/mL (≈ 16.3 µM) | 3.1 µg/mL (≈ 8.13 µM) | 0.78 µg/mL (≈ 2.05 µM) | 0.78 µg/mL (≈ 2.05 µM) | 3.1 µg/mL (≈ 8.13 µM) | 0.78 µg/mL (≈ 2.05 µM) | 12.5 µg/mL (≈ 32.8 µM) | 1.56 µg/mL (≈ 4.09 µM)
O=C(O)c1cn(-c2ccc(F)cc2)c2cc(N3CCCNCC3)c(F)cc2c1=O | 0.2 µg/mL (≈ 0.501 µM) | 0.39 µg/mL (≈ 0.976 µM) | 0.1 µg/mL (≈ 0.25 µM) | 1.56 µg/mL (≈ 3.91 µM) | 3.1 µg/mL (≈ 7.76 µM) | 1.56 µg/mL (≈ 3.91 µM) | 0.78 µg/mL (≈ 1.95 µM) | 6.2 µg/mL (≈ 15.5 µM) | 0.78 µg/mL (≈ 1.95 µM) | 12.5 µg/mL (≈ 31.3 µM) | 1.56 µg/mL (≈ 3.91 µM)
CN1CCN(c2cc3c(cc2F)c(=O)c(C(=O)O)cn3-c2ccccc2F)CC1 | 0.78 µg/mL (≈ 1.95 µM) | 0.78 µg/mL (≈ 1.95 µM) | 0.39 µg/mL (≈ 0.976 µM) | 6.2 µg/mL (≈ 15.5 µM) | 6.2 µg/mL (≈ 15.5 µM) | 1.56 µg/mL (≈ 3.91 µM) | 1.56 µg/mL (≈ 3.91 µM) | 12.5 µg/mL (≈ 31.3 µM) | 1.56 µg/mL (≈ 3.91 µM) | 12.5 µg/mL (≈ 31.3 µM) | 0.78 µg/mL (≈ 1.95 µM)
O=C(O)c1cn(-c2ccc(F)cc2)c2cc(N3CCOCC3)c(F)cc2c1=O | 0.39 µg/mL (≈ 1.01 µM) | 0.78 µg/mL (≈ 2.02 µM) | 0.39 µg/mL (≈ 1.01 µM) | 3.1 µg/mL (≈ 8.02 µM) | 3.1 µg/mL (≈ 8.02 µM) | 0.2 µg/mL (≈ 0.518 µM) | 0.1 µg/mL (≈ 0.259 µM) | 1.56 µg/mL (≈ 4.04 µM) | 0.1 µg/mL (≈ 0.259 µM) | 1.56 µg/mL (≈ 4.04 µM) | 0.78 µg/mL (≈ 2.02 µM)
CC(=O)NC1CCN(c2cc3c(cc2F)c(=O)c(C(=O)O)cn3-c2ccc(F)cc2)C1 (stereo not drawn) | 0.78 µg/mL (≈ 1.82 µM) | 1.56 µg/mL (≈ 3.65 µM) | 0.78 µg/mL (≈ 1.82 µM) | 6.2 µg/mL (≈ 14.5 µM) | 6.2 µg/mL (≈ 14.5 µM) | 0.39 µg/mL (≈ 0.912 µM) | 0.1 µg/mL (≈ 0.234 µM) | 0.78 µg/mL (≈ 1.82 µM) | 0.39 µg/mL (≈ 0.912 µM) | 1.56 µg/mL (≈ 3.65 µM) | 3.1 µg/mL (≈ 7.25 µM)
CN1CCN(c2cc3c(cc2F)c(=O)c(C(=O)O)cn3-c2cccc(F)c2)CC1 | 6.2 µg/mL (≈ 15.5 µM) | 6.2 µg/mL (≈ 15.5 µM) | 3.1 µg/mL (≈ 7.76 µM) | 50 µg/mL (≈ 125 µM) | 50 µg/mL (≈ 125 µM) | 12.5 µg/mL (≈ 31.3 µM) | 12.5 µg/mL (≈ 31.3 µM) | 25 µg/mL (≈ 62.6 µM) | 12.5 µg/mL (≈ 31.3 µM) | 50 µg/mL (≈ 125 µM) | 50 µg/mL (≈ 125 µM)
CN1CCN(c2cc3c(cc2F)c(=O)c(C(=O)O)cn3-c2ccc(Cl)cc2)CC1 | 1.56 µg/mL (≈ 3.75 µM) | 1.56 µg/mL (≈ 3.75 µM) | 0.78 µg/mL (≈ 1.88 µM) | 12.5 µg/mL (≈ 30.1 µM) | 6.2 µg/mL (≈ 14.9 µM) | 1.56 µg/mL (≈ 3.75 µM) | 1.56 µg/mL (≈ 3.75 µM) | 12.5 µg/mL (≈ 30.1 µM) | 1.56 µg/mL (≈ 3.75 µM) | 100 µg/mL (≈ 240 µM) | 1.56 µg/mL (≈ 3.75 µM)
COc1ccc(-n2cc(C(=O)O)c(=O)c3cc(F)c(N4CCN(C)CC4)cc32)cc1 | 50 µg/mL (≈ 122 µM) | 50 µg/mL (≈ 122 µM) | 12.5 µg/mL (≈ 30.4 µM) | 200 µg/mL (≈ 486 µM) | 100 µg/mL (≈ 243 µM) | 50 µg/mL (≈ 122 µM) | 12.5 µg/mL (≈ 30.4 µM) | 50 µg/mL (≈ 122 µM) | 12.5 µg/mL (≈ 30.4 µM) | 100 µg/mL (≈ 243 µM) | 50 µg/mL (≈ 122 µM)
CN1CCN(c2cc3c(cc2F)c(=O)c(C(=O)O)cn3-c2ccc(O)cc2)CC1 | 0.1 µg/mL (≈ 0.252 µM) | 0.2 µg/mL (≈ 0.503 µM) | 0.05 µg/mL (≈ 0.126 µM) | 0.39 µg/mL (≈ 0.981 µM) | 0.39 µg/mL (≈ 0.981 µM) | 0.2 µg/mL (≈ 0.503 µM) | 0.05 µg/mL (≈ 0.126 µM) | 0.2 µg/mL (≈ 0.503 µM) | 0.1 µg/mL (≈ 0.252 µM) | 0.39 µg/mL (≈ 0.981 µM) | 0.39 µg/mL (≈ 0.981 µM)
O=C(O)c1cn(-c2ccc(F)cc2)c2cc(N3CCC(O)CC3)c(F)cc2c1=O | 0.39 µg/mL (≈ 0.974 µM) | 1.56 µg/mL (≈ 3.9 µM) | 0.39 µg/mL (≈ 0.974 µM) | 6.2 µg/mL (≈ 15.5 µM) | 3.1 µg/mL (≈ 7.74 µM) | 0.39 µg/mL (≈ 0.974 µM) | 0.1 µg/mL (≈ 0.25 µM) | 1.56 µg/mL (≈ 3.9 µM) | 0.1 µg/mL (≈ 0.25 µM) | 1.56 µg/mL (≈ 3.9 µM) | 1.56 µg/mL (≈ 3.9 µM)

— ChEMBL document CHEMBL1122831, “Synthesis and structure-activity relationships of novel arylfluoroquinolone antibacterial agents” (1985)
